In brackets after ≈: the same amount, converted by molar mass. Activity calls are given as the source filed them. No cut-off for these calls is given here.
Key:
[1] = Induction of apoptosis in human HCT8 cells assessed as viable cells at 50 ug/mL after 24 hrs by Annexin V-FITC and propidium iodide staining-based flow cytometric analysis (reference value: 87.7%); type: cell-based, HCT-8; details: read-out: Activity
HCT-8 [2] = assay: Cell cycle arrest in human HCT8 cells assessed as accumulation at G0/G1 phase at 50 ug/mL after 24 hrs by propidium iodide staining-based flow cytometric analysis (reference value: 46.43%); type: ADME; details: hct-8, 24 h
HCT-8 [3] = assay: Cell cycle arrest in human HCT8 cells assessed as accumulation at S phase at 50 ug/mL after 24 hrs by propidium iodide staining-based flow cytometric analysis (reference value: 39.43%); type: ADME; details: hct-8, 24 h
Pseudomonas putida = assay: Antibacterial activity against Pseudomonas putida 160 assessed as growth inhibition at 1 mg/mL after 24 hrs by agar-disk diffusion technique; type: functional, organism-based
Outline: (§1)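 Agar-disk diffusion, adapted: plates seeded with 0.5 McFarland suspension prepared from 24 h cultures; 5 µL of a 1 mg/mL compound solution spotted onto the seeded solid medium; incubated 24 h at 37 °C. Stocks made in DMSO.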

Acinetobacter baumannii [4] = assay: Antibacterial activity against Acinetobacter baumannii 135 assessed as growth inhibition at 1 mg/mL after 24 hrs by agar-disk diffusion technique; type: functional, organism-based; outline: as §1
[5] = tested on: Mycobacterium tuberculosis; assay: Antimycobacterial activity against Mycobacterium tuberculosis after 8 days by micro plate Alamar Blue assay; type: functional; details: 192 h
Outline: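 Clinical M. tuberculosis strain grown in Middlebrook 7H9 broth. Compounds were dissolved in DMSO and serially diluted twofold on the plate, final 25 to 0.012 µg/mL. Plates were sealed and held 8 days at 37 °C. Alamar Blue with 10% Tween 80 (1:1) was then added for another 24 h at 37 °C. MIC was the lowest concentration preventing the blue-to-pink change.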

Enterobacter cloacae = assay: Antibacterial activity against Enterobacter cloacae 1845 assessed as growth inhibition at 1 mg/mL after 24 hrs by agar-disk diffusion technique; type: functional, organism-based; outline: as §1
HCT-8 [6] = assay: Decrease in NAT1 gene expression in human HCT8 cells at 50 ug/mL after 24 hrs by RT-PCR analysis; type: ADME, cell-based; details: hct-8, 24 h
Pseudomonas aeruginosa [7] = assay: Antibacterial activity against Pseudomonas aeruginosa 165 assessed as growth inhibition at 1 mg/mL after 24 hrs by agar-disk diffusion technique; type: functional, organism-based; outline: as §1
Pseudomonas aeruginosa [8] = assay: Antibacterial activity against Pseudomonas aeruginosa 1144 assessed as growth inhibition at 1 mg/mL after 24 hrs by agar-disk diffusion technique; type: functional, organism-based; outline: as §1
[9] = tested on: Radical scavenging activity; assay: Antioxidant activity assessed as DPPH radical scavenging activity at 0.1 mg/mL after 30 mins under dark conditions by spectrophotometric analysis relative to control; type: functional
Outline: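 Compounds dissolved in methanol at 0.1 mg/mL; 0.2 mL mixed with 1.8 mL of 2 × 10^-4 M DPPH in methanol and kept in the dark 30 min. Absorbance read at 517 nm. The blank was DPPH plus methanol. TAC (%) = (Abs initial − Abs 30 min)/Abs initial × 100.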

HCT-8 [10] = assay: Induction of apoptosis in human HCT8 cells assessed as necrotic cells at 50 ug/mL after 24 hrs by Annexin V-FITC and propidium iodide staining-based flow cytometric analysis (reference value: 7.73%); type: cell-based; details: hct-8, 24 h
Acinetobacter baumannii [11] = assay: Antibacterial activity against Acinetobacter baumannii 136 assessed as growth inhibition at 1 mg/mL after 24 hrs by agar-disk diffusion technique; type: functional, organism-based; outline: as §1
HCT-8 [12] = assay: Decrease in NAT2 gene expression in human HCT8 cells at 50 ug/mL after 24 hrs by RT-PCR analysis; type: ADME, cell-based; details: hct-8, 24 h
HCT-8 [13] = assay: Induction of apoptosis in human HCT8 cells assessed as late apoptotic cells at 50 ug/mL after 24 hrs by Annexin V-FITC and propidium iodide staining-based flow cytometric analysis (reference value: 2.97%); type: cell-based; details: hct-8, 24 h
HCT-8 [14] = assay: Induction of apoptosis in human HCT8 cells assessed as early apoptotic cells at 50 ug/mL after 24 hrs by Annexin V-FITC and propidium iodide staining-based flow cytometric analysis (reference value: 1.57%); type: cell-based; details: hct-8, 24 h
HCT-8 [15] = assay: Cell cycle arrest in human HCT8 cells assessed as accumulation at G2/M phase at 50 ug/mL after 24 hrs by propidium iodide staining-based flow cytometric analysis (reference value: 13.83%); type: ADME; details: hct-8, 24 h
Proteus mirabilis = assay: Antibacterial activity against Proteus mirabilis 1751 assessed as growth inhibition at 1 mg/mL after 24 hrs by agar-disk diffusion technique; type: functional, organism-based; outline: as §1
Acinetobacter baumannii [16] = assay: Antibacterial activity against Acinetobacter baumannii 125 assessed as growth inhibition at 1 mg/mL after 24 hrs by agar-disk diffusion technique; type: functional, organism-based; outline: as §1
Klebsiella pneumoniae = assay: Antibacterial activity against Klebsiella pneumoniae 1756 assessed as growth inhibition at 1 mg/mL after 24 hrs by agar-disk diffusion technique; type: functional, organism-based; outline: as §1
Morganella morganii = assay: Antibacterial activity against Morganella morganii 2810 assessed as growth inhibition at 1 mg/mL after 24 hrs by agar-disk diffusion technique; type: functional, organism-based; outline: as §1
Acinetobacter baumannii [17] = assay: Antibacterial activity against Acinetobacter baumannii 247 assessed as growth inhibition at 1 mg/mL after 24 hrs by agar-disk diffusion technique; type: functional, organism-based; outline: as §1
Pseudomonas aeruginosa [18] = assay: Antibacterial activity against Pseudomonas aeruginosa ATCC 27853 assessed as growth inhibition at 1 mg/mL after 24 hrs by agar-disk diffusion technique; type: functional, organism-based; outline: as §1
Escherichia coli = assay: Antibacterial activity against Escherichia coli 1777 assessed as growth inhibition at 1 mg/mL after 24 hrs by agar-disk diffusion technique; type: functional, organism-based; outline: as §1
Staphylococcus hominis = assay: Antibacterial activity against Staphylococcus hominis 1813 assessed as growth inhibition at 1 mg/mL after 24 hrs by agar-disk diffusion technique; type: functional, organism-based; outline: as §1
Staphylococcus aureus = assay: Antibacterial activity against Staphylococcus aureus assessed as growth inhibition at 1 mg/mL after 24 hrs by agar-disk diffusion technique; type: functional, organism-based; outline: as §1
Acinetobacter baumannii [19] = assay: Antibacterial activity against Acinetobacter baumannii 192 assessed as growth inhibition at 1 mg/mL after 24 hrs by agar-disk diffusion technique; type: functional, organism-based; outline: as §1
Citrobacter koseri = assay: Antibacterial activity against Citrobacter koseri 1742 assessed as growth inhibition at 1 mg/mL after 24 hrs by agar-disk diffusion technique; type: functional, organism-based; outline: as §1
Acinetobacter baumannii [20] = assay: Antibacterial activity against Acinetobacter baumannii 122 assessed as growth inhibition at 1 mg/mL after 24 hrs by agar-disk diffusion technique; type: functional, organism-based; outline: as §1
Enterococcus faecalis = assay: Antibacterial activity against Enterococcus faecalis 2920 assessed as growth inhibition at 1 mg/mL after 24 hrs by agar-disk diffusion technique; type: functional, organism-based; outline: as §1
HCT-8 [21] = assay: Increase in NAT1 gene expression in human HCT8 cells at 50 ug/mL after 24 hrs by RT-PCR analysis; type: ADME, cell-based; details: hct-8, 24 h
HCT-8 [22] = assay: Increase in NAT2 gene expression in human HCT8 cells at 50 ug/mL after 24 hrs by RT-PCR analysis; type: ADME, cell-based; details: hct-8, 24 h

Row | Structure (SMILES) | viability at 24 h, 50 ug/mL [1] [%] | Activity (HCT-8 [2]) [%] | Activity (HCT-8 [3]) [%] | growth inhibition (GI) (Pseudomonas putida) | growth inhibition (GI) (Acinetobacter baumannii [4]) | growth inhibition (GI) (Enterobacter cloacae) | Activity (HCT-8 [6]) | growth inhibition (GI) (Pseudomonas aeruginosa [7]) | growth inhibition (GI) (Pseudomonas aeruginosa [8]) | TAC [9] [%] | Activity (HCT-8 [10]) [%] | growth inhibition (GI) (Acinetobacter baumannii [11]) | Activity (HCT-8 [12]) | Activity (HCT-8 [13]) [%] | Activity (HCT-8 [14]) [%] | Activity (HCT-8 [15]) [%] | growth inhibition (GI) (Proteus mirabilis) | growth inhibition (GI) (Klebsiella pneumoniae) | growth inhibition (GI) (Morganella morganii) | growth inhibition (GI) (Pseudomonas aeruginosa [18]) | other results
1 | COc1ccc(/C=C/C(N)(S)NNC(=O)c2ccncc2)cc1 (configuration not stated) | 70.7 | 48.85 | 37.52 | Active | Active | Active | Toxic | Active | Active | 14 | 18.2 | Active | Toxic | 9.83 | 1.29 | 13.78 | inactive |  |  |  | MIC [5]: 1.56 µg/mL (≈ 4.73 µM)
2 | Cc1ccc(/C=C/C(N)=S)cc1 | 59.8 | 24.16 | 26.63 | Active | Active |  | Toxic | inactive | Active | 25.7 | 18.4 | Active | Toxic | 14.7 | 7.11 | 47.84 | inactive | inactive | inactive | inactive | growth inhibition (GI) (Acinetobacter baumannii [16]): inactive; growth inhibition (GI) (Acinetobacter baumannii [17]): inactive
3 | COc1ccc(/C=C/C(N)=S)cc1 | 63.8 | 54.61 | 23.26 | Active | Active |  | Toxic | inactive | Active | 60 | 20.3 | Active | Toxic | 12.9 | 3.09 | 23.56 | inactive | inactive | inactive | inactive | growth inhibition (GI) (Acinetobacter baumannii [16]): inactive; growth inhibition (GI) (Escherichia coli): Active; growth inhibition (GI) (Acinetobacter baumannii [17]): inactive
4 | NNC(=O)c1ccncc1 [ISONIAZID] | 71.5 | 44.12 | 38.48 |  | Active | Active | Toxic | inactive | inactive | 90 | 17.9 |  | Toxic | 8.56 | 1.95 | 15.01 | inactive | inactive | inactive | inactive | growth inhibition (GI) (Staphylococcus hominis): inactive; growth inhibition (GI) (Acinetobacter baumannii [16]): inactive; MIC [5]: 0.098 µg/mL (≈ 0.715 µM); growth inhibition (GI) (Staphylococcus aureus): inactive; growth inhibition (GI) (Acinetobacter baumannii [19]): Active; growth inhibition (GI) (Escherichia coli): inactive; growth inhibition (GI) (Citrobacter koseri): inactive; growth inhibition (GI) (Acinetobacter baumannii [17]): inactive; growth inhibition (GI) (Acinetobacter baumannii [20]): inactive; growth inhibition (GI) (Enterococcus faecalis): inactive
5 | CCOc1ccc(/C=C/C(N)=S)cc1 | 70.1 | 61.33 | 22.57 | Active | Active | Active |  |  | Active | 37.9 | 14.8 | Active | Toxic | 13.6 | 1.56 | 15.41 | Active | inactive | Active | Active | growth inhibition (GI) (Acinetobacter baumannii [16]): inactive; growth inhibition (GI) (Acinetobacter baumannii [19]): Active; growth inhibition (GI) (Citrobacter koseri): Active; growth inhibition (GI) (Acinetobacter baumannii [17]): inactive; growth inhibition (GI) (Enterococcus faecalis): Active
6 | CCOc1ccc(/C=C/C(N)(S)NNC(=O)c2ccncc2)cc1 (configuration not stated) | 44.2 | 58.14 | 22.43 | Active | Active | inactive |  |  | Active | 25.7 | 28.3 | Active |  | 21.6 | 5.81 | 17.5 |  | inactive | inactive | inactive | Activity (HCT-8 [21]): Toxic; Activity (HCT-8 [22]): Toxic; MIC [5]: 0.781 µg/mL (≈ 2.27 µM); growth inhibition (GI) (Escherichia coli): inactive

Source: ChEMBL document CHEMBL2417507, “Synthesis and bioevaluation of some new isoniazid derivatives” (Bioorg Med Chem, 2013)
